A word on the IC50: it is the concentration needed to halve the response being measured. As a reminder, the inhibition is how much of the control response was suppressed.

SMILES strings stand for the structures. Calls of active or inactive are those of the source. No cut-off for these calls is given here.

Data set [1] deals with Plasmodium falciparum. Put plainly: Antiplasmodial activity against asynchronous asexual culture of Plasmodium falciparum NF54 assessed as parasite growth inhibition. The data set is classed as functional, organism-based. In a few lines: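 Asynchronous asexual NF54 cultures exposed to 7-point, 2-step serial dilutions starting at 500nM. DHA served as positive control, DMSO as negative. IC50 interpolated from three independent experiments run in triplicate.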

The next data set has as its system HepG2. Briefly: cells. The data set is classed as functional, cell-based. As to conditions: Homo sapiens, HepG2, 72 h.
The test system of data set [2] is HL-60. Put plainly: Cytotoxicity against human HL-60 cells assessed as inhibition of cell proliferation at 32 uM measured after 72 hrs by ATPlite assay. Type of data set: functional. The method, boiled down:
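Cells exposed to compound for 72h; viability read by ATPlite. DMSO control. Technical triplicates, at least two biological replicates. IC50 interpolated from the curves.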
(ATP-based viability assays read luminescence as a measure of living cells.)

Another data set has as its target Histone deacetylase. Briefly: Inhibition of human HDAC using human HeLa cell nuclear extract measured after 60 mins by fluorescence assay. The data set is classed as tissue-based.
The target in another data set is Histone deacetylase 1 (Homo sapiens, UniProt Q13547). Briefly: Inhibition of human recombinant HDAC1 using Tosyl-Gly-ProLys(Ac)-AMC as substrate measured after 60 mins by fluorescence assay.
Histone deacetylase 1, sequence (Q13547 whole entry): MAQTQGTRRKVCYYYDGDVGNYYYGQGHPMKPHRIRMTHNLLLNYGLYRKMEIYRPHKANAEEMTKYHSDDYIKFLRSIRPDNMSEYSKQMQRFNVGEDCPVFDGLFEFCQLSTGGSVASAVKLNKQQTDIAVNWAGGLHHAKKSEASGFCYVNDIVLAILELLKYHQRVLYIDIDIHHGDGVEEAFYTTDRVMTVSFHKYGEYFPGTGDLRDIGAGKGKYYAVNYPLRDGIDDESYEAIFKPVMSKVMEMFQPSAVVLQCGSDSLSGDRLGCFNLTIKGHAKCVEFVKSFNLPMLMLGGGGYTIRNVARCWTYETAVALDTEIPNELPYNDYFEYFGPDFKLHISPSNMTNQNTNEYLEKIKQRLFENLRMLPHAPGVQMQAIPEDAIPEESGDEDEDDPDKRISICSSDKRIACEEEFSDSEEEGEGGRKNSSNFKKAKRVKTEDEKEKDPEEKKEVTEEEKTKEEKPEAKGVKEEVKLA
The test system of data set [3] is Plasmodium falciparum. Briefly: Inhibition of Plasmodium falciparum DNMT activity using nuclear extract assessed as DNA methylation at 32 uM. In a few lines: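 P. falciparum nuclear extracts tested at 32 µM compound, or the equivalent DMSO. DNA methylation activity normalized to the DMSO sample. Triplicates in two independent experiments.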
Data set [4] addresses DNA (cytosine-5)-methyltransferase 3A (Homo sapiens) (UniProt Q9Y6K1). Put plainly: Inhibition of human DNMT3A methylation.
For data set [5], the system named is Plasmodium falciparum. Put plainly: Inhibition of Plasmodium falciparum HDAC activity using nuclear extract assessed as inhibition of acetylation at 1 to 10 uM. As to conditions: dose 1-10 µM. In a few lines: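 P. falciparum protein extract (3x10⁻³mg) incubated with compound and 43 µM Tosyl-Gly-Pro-Lys(Ac)-AMC. Buffer: 25mM Tris-HCl pH 8, 140mM NaCl, 3mM KCl, 1mM MgCl₂. Run 45 min at 37°C, then trypsin 15min at RT, then ethanol. Fluorescence read at ex 380/em 460nm. Normalized to DMSO. Duplicates in ≥2 independent experiments.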

For data set [6], the target named is Histone deacetylase (Homo sapiens) (UniProt Q13547+O15379+Q9UBN7+Q92769+Q9UQL6+Q8WUI4+Q9BY41+Q96DB2+P56524+Q9UKV0+Q969S8). Put plainly: Inhibition of human HDAC activity using nuclear extract of HeLa cells assessed as inhibition of acetylation. Type of data set: tissue-based. The method, boiled down: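 HeLa nuclear extract (3x10⁻³mg) incubated with compound and 43 µM Tosyl-Gly-Pro-Lys(Ac)-AMC. Buffer: 25mM Tris-HCl pH 8, 140mM NaCl, 3mM KCl, 1mM MgCl₂. Run 45 min at 37°C, then trypsin (1mg/mL) 15min at RT, then ethanol. AMC fluorescence read at ex 380/em 460nm. Background subtracted; data normalized to DMSO. Duplicates in ≥2 independent experiments.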

In data set [7] the test system is Plasmodium falciparum. Put plainly: Antiplasmodial activity against synchronized Plasmodium falciparum NF54 assessed as effect on ring stage parasite growth in intraerythrocytic development cycle at 3 times IC50 concentration measured upto 48 hrs of cell cycle by SYBR Green 1 assay. Type of data set: functional, organism-based. As to conditions: time hrs <=48.

Data set [8] has as its system Plasmodium falciparum. Briefly: Antiplasmodial activity against synchronized Plasmodium falciparum NF54 assessed as effect on ring stage parasite growth in intraerythrocytic development cycle at 10 times IC50 concentration incubated upto 48 hrs measured after 72 hrs of post synchronization by SYBR Green 1 assay. The data set is classed as functional, organism-based. Particulars: time hrs <=48.

Data set [9] has as its system Plasmodium falciparum. Put plainly: Antiplasmodial activity against Plasmodium falciparum NF54 assessed as reduction in growth in intraerythrocytic development cycle at 3 to 10 times of IC50 concentration incubated for 24 to 36 hrs measured after 72 hrs of post synchronization by SYBR Green 1 assay. Particulars: time 24-36 hrs. The data set is classed as functional. More on the design: scale not given: the % may be the effect or the level left.

Data set [10] concerns Plasmodium falciparum. Put plainly: Antiplasmodial activity against Plasmodium falciparum NF54 assessed as reduction in growth in intraerythrocytic development cycle at 3 times of IC50 concentration incubated for 6 hrs measured after 72 hrs of post synchronization […]. The data set is classed as functional, organism-based. In a few lines: (§1)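 NF54 asexual parasites tightly synchronized to 0–3hpi. Exposed for 6h at 3× or 10× IC50, starting at 0, 6, 12, 18, 24, 30, 36 or 42hpi. Cells then pelleted, washed in RPMI and returned to culture. Parasitemia counted at 72h post-synchronization on Giemsa-stained thin smears. Survival expressed relative to DMSO. Three independent experiments, one well per condition.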

The test system of data set [11] is Plasmodium falciparum. Put plainly: Antiplasmodial activity against Plasmodium falciparum NF54 assessed as reduction in growth in intraerythrocytic development cycle at 10 times of IC50 concentration incubated for 6 hrs measured after 72 hrs of post synchronization […]. Type of data set: functional, organism-based. In a few lines:
as §1

The test system of data set [12] is Plasmodium falciparum. Briefly: Antiplasmodial activity against Plasmodium falciparum late stage IV-V gametocytes assessed as reduction in number of exflagellation centers in at 1 to 10 uM treated for 72 hrs. Type of data set: functional, organism-based. Particulars: dose 1-10 µM. In a few lines:
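Synchronous gametocytes induced; asexual forms removed with N-acetyl glucosamine for 5 days. Day-9 stage IV-V gametocytes, about 1% gametocytemia at 2% hematocrit, treated 72h at 10, 5, 1 or 0.5 µM against 0.1% DMSO. Then washed and recultured with daily medium changes. […], pelleted cells mixed 1:1 with human serum. Exflagellation centers counted over ≥10 fields at 40× within one hour. Two independent experiments; one-way ANOVA.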

The subject of data set [13] is HL-60. Briefly: cells. Type of data set: functional, cell-based. Particulars: Homo sapiens, HL-60, 72 h.
Data set [14] in a line: Microsomal stability in rat liver microsomes assessed as parent compound remaining after 1 hrs. The data set is classed as ADME, Microsome. As to conditions: read-out: Stability. Background: Liver microsomes are vesicles of endoplasmic reticulum, rich in cytochrome P450 enzymes.
Data set [15] can be described thus: Microsomal stability in human liver microsomes assessed as parent compound remaining after 1 hrs. The data set is classed as ADME, Microsome. Particulars: read-out: Stability.
Data set [16] is described as follows: Stability in rat plasma assessed as parent compound remaining after 2 hrs. The data set is classed as ADME, cell-free. As to conditions: read-out: Stability.
A short description of data set [17]: Stability in human plasma assessed as parent compound remaining after 2 hrs. Particulars: read-out: Stability. Type of data set: ADME, cell-free.
Data set [18] deals with Plasmodium berghei. Briefly: Antimalarial activity against Plasmodium berghei infected in C57BL/6 mouse cerebral malaria model infected with assessed as growth reduction at 20 mg/kg, ip bid measured after 4 days. The data set is classed as functional, organism-based. Particulars: time 4.0 day. The method, boiled down:
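Female C57BL/6 mice, 6 weeks old, infected i.p. with 10⁵ iRBC of GFP-expressing P. berghei ANKA. Treatment began 2h post-infection: i.p. 20mg/kg twice daily for 4 days, vehicle controls alongside; chloroquine 25mg/kg daily as positive control. Hydrochloride salt used. Parasitemia read daily by flow cytometry of 200,000 RBCs and confirmed on Giemsa smears. Mortality followed for 10 days. Single experiment, 5 mice per group.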

Data set [19] concerns Plasmodium berghei. Briefly: Antimalarial activity against Plasmodium berghei infected in C57BL/6 mouse cerebral malaria model infected with assessed as increase in mouse survival days at 20 mg/kg, ip bid. The data set is classed as functional, organism-based. The method, boiled down:
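Female C57BL/6 mice, 6 weeks old, infected i.p. with 10⁵ iRBC of GFP-expressing P. berghei ANKA. Dosing i.p. started 2h post-infection and ran 4 days: hydrochloride salt at 20mg/kg twice daily, vehicle control, or chloroquine 25mg/kg daily. Parasitemia measured daily by flow cytometry of 200,000 RBCs and confirmed by Giemsa smears. Parasitemia and mortality followed 10 days; n=5 mice/group, single experiment.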

DNA (cytosine-5)-methyltransferase 3A (Homo sapiens), sequence (Q9Y6K1 whole entry, looked up): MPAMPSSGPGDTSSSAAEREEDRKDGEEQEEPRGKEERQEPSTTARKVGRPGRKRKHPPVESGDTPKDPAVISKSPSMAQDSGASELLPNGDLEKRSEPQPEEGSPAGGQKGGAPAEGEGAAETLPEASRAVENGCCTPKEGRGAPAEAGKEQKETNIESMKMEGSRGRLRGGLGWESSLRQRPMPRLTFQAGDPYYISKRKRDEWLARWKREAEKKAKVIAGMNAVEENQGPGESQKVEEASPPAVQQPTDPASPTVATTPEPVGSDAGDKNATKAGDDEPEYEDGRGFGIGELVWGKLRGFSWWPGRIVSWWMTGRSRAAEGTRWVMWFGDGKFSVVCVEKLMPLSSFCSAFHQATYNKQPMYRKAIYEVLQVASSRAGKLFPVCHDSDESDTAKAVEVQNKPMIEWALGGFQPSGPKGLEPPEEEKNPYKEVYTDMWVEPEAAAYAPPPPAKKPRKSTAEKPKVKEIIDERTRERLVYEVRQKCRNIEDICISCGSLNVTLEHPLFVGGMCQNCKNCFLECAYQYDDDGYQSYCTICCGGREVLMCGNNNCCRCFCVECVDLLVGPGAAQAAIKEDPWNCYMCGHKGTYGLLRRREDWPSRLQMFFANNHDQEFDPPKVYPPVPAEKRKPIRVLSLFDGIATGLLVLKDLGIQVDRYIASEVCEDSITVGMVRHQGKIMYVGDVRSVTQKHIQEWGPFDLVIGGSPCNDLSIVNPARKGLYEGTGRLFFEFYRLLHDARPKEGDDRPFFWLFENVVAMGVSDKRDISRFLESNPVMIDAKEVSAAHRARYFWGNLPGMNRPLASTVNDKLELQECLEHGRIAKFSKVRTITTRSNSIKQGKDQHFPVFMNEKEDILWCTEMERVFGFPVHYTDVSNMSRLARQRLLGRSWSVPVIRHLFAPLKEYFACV

Consider `CCN(CC)CCNC(=O)c1ccc(NC(=O)CCCCCCC(=O)NO)cc1`, for which the IC50 amounted to 41 nM in the data set on Plasmodium falciparum [1], 8400 nM in the data set on HepG2, 60 nM against Histone deacetylase and 70 nM at Histone deacetylase 1. Further, the inhibition at 32 µM with HL-60 [2] turned out to be 65%. Also, the result in the data set on Plasmodium falciparum [3], in the data set with Plasmodium falciparum [7], in the data set on Plasmodium falciparum [8], in the data set on Plasmodium falciparum [10] and in the data set with Plasmodium falciparum [11] was inactive. Further, the inhibition result in data set [4] was “inactive”. For the same compound, the outcome in the data set on Plasmodium falciparum [5] and in the data set with Plasmodium falciparum [12] was Active. The inhibition result in [6] is “Active”. Besides, the Activity entry in the data set with Plasmodium falciparum [9] is given as “<=85%”.
On to `O=C(CCCCCCC(=O)Nc1ccc(C(=O)NC2CCNCC2)cc1)NO`, for which the IC50 turned out to be 52 nM in the data set on Plasmodium falciparum [1]; 230000 nM in the data set on HepG2; 100000 nM in the data set on HL-60 [13]; 140 nM at Histone deacetylase; 150 nM on Histone deacetylase 1. In addition, the remaining at 1 h in [14] and in data set [15] was 100% in each case. The remaining at 2 h in data set [16] and in data set [17] was 85% each time. Moreover, the outcome with Plasmodium berghei [18] and with Plasmodium falciparum [12] was Active. Besides, the Survival result with Plasmodium berghei [19] was “Active”.

These data come from ChEMBL document CHEMBL5034012, “Procainamide-SAHA Fused Inhibitors of hHDAC6 Tackle Multidrug-Resistant Malaria Parasites” (J Med Chem, 2021).
